Values after ≈ are worked out from the molar mass of the structure shown. Blank lines part the entries; values can stand above or below the compound they belong to.
Legend:
[1] = Kinetic solubility of the compound in pION buffer at pH 7.4 measured after 18 hrs; assay type: physicochemical; settings: read-out: Kinetic_solubility
Salmonella typhimurium [2] = test: Mutagenicity in Salmonella typhimurium TA1535 in absence of S9 fraction by Ames test; assay type: toxicity, organism-based; settings: salmonella enterica subsp. enterica serovar typhimurium
Salmonella typhimurium [3] = test: Mutagenicity in Salmonella typhimurium TA98 in absence of S9 fraction by Ames test; assay type: toxicity, organism-based; settings: salmonella enterica subsp. enterica serovar typhimurium
Salmonella typhimurium [4] = test: Mutagenicity in Salmonella typhimurium TA1537 in presence of S9 fraction by Ames test; assay type: toxicity, organism-based; settings: salmonella enterica subsp. enterica serovar typhimurium
Escherichia coli [5] = test: Mutagenicity in Escherichia coli WP2uvrA in presence of S9 fraction by Ames test; assay type: toxicity, organism-based
Escherichia coli [6] = test: Mutagenicity in Escherichia coli WP2uvrA in absence of S9 fraction by Ames test; assay type: toxicity, organism-based
Salmonella typhimurium [7] = test: Mutagenicity in Salmonella typhimurium TA1537 in absence of S9 fraction by Ames test; assay type: toxicity, organism-based; settings: salmonella enterica subsp. enterica serovar typhimurium
Salmonella typhimurium [8] = test: Mutagenicity in Salmonella typhimurium TA100 in presence of S9 fraction by Ames test; assay type: toxicity, organism-based; settings: salmonella enterica subsp. enterica serovar typhimurium
Salmonella typhimurium [9] = test: Mutagenicity in Salmonella typhimurium TA1535 in presence of S9 fraction by Ames test; assay type: toxicity, organism-based; settings: salmonella enterica subsp. enterica serovar typhimurium
Salmonella typhimurium [10] = test: Mutagenicity in Salmonella typhimurium TA98 in presence of S9 fraction by Ames test; assay type: toxicity, organism-based; settings: salmonella enterica subsp. enterica serovar typhimurium
Salmonella typhimurium [11] = test: Mutagenicity in Salmonella typhimurium TA100 in absence of S9 fraction by Ames test; assay type: toxicity, organism-based; settings: salmonella enterica subsp. enterica serovar typhimurium
[12] = target: T1, Diacylglycerol O-acyltransferase 1 (Mus musculus) (UniProt Q9Z2A7); test: Inhibition of DGAT1 in mouse C2C12 cells at 300 nM using [14C] oleic acid as substrate measured after 20 mins by phosphorimaging method relative to control; assay type: cell-based
T1 sequence (whole entry): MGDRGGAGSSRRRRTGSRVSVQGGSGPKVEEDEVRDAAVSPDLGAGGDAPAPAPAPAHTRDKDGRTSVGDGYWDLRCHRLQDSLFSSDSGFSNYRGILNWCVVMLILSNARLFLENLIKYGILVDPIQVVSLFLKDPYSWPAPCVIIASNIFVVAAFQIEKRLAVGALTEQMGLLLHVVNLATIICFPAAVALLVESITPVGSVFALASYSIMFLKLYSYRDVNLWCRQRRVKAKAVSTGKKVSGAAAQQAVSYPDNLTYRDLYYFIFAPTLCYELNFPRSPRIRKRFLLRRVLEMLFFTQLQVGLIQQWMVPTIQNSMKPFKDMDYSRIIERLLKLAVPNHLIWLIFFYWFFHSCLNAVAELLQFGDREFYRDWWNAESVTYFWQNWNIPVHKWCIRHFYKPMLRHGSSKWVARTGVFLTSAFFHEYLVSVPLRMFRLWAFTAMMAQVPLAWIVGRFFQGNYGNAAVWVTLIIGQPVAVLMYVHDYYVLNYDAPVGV

Mus musculus [13] = test: In vivo inhibition of DGAT1 in corn oil-induced Swiss albino mouse hypertriglyceridemia model assessed as reduction in plasma triglyceride level at 0.3 mg/kg, po pretreated for 30 mins followed by coil oil challenge measured after 2.5 hrs relative to control; assay type: functional
Summary of the method: (§1)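 Male Swiss Albino mice were fasted overnight, then dosed orally at 0.03, 0.1, 0.3, 1, 3 or 10 mg/kg. Thirty minutes later they received an oral corn oil bolus of 5 mL/kg.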

Mus musculus [14] = test: In vivo inhibition of DGAT1 in corn oil-induced Swiss albino mouse hypertriglyceridemia model assessed as reduction in plasma triglyceride level at 1 mg/kg, po pretreated for 30 mins followed by coil oil challenge measured after 2.5 hrs relative to control; assay type: functional; summary of the method: as §1
[15] = Half life in Beagle dog at 1.8 mg/kg, iv; assay type: ADME, organism-based, Canis lupus familiaris; settings: in vivo
Summary of the method: (§2)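 Male animals, n = 3 per species: C57BL/6J mouse at 2.2 mg/kg IV and 2.7 mg/kg PO; Sprague–Dawley rat at 1 mg/kg IV and 2 mg/kg PO; Beagle dog at 1.8 mg/kg IV and 5.3 mg/kg PO. Plasma clearance, Vss, IV half-life and oral %F were derived from the plasma profiles.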

[16] = Oral bioavailability in Sprague-Dawley rat at 2 mg/kg; assay type: ADME, organism-based; settings: in vivo; summary of the method: as §2
[17] = Volume of distribution at steady state in Sprague-Dawley rat at 1 mg/kg, iv or 2 mg/kg, po; assay type: ADME, organism-based; settings: in vivo, read-out: Vdss
Summary of the method: (§3)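 Male animals, n = 3 per species. Each was given a single intravenous dose and a separate oral dose, at the species-specific levels in the line. Plasma clearance, steady-state volume of distribution, IV half-life and oral bioavailability were derived from these studies.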

[18] = Oral bioavailability in C57BL/6J mouse at 2.7 mg/kg; assay type: ADME, organism-based; settings: in vivo; summary of the method: as §2
[19] = Plasma clearance in Sprague-Dawley rat at 1 mg/kg, iv or 2 mg/kg, po; assay type: ADME, organism-based; summary of the method: as §2
Mus musculus [20] = test: In vivo inhibition of DGAT1 in corn oil-induced Swiss albino mouse hypertriglyceridemia model assessed as reduction in plasma triglyceride level at 0.1 mg/kg, po pretreated for 30 mins followed by coil oil challenge measured after 2.5 hrs relative to control; assay type: functional; summary of the method: as §1
[21] = Volume of distribution at steady state in C57BL/6J mouse at 2.2 mg/kg, iv or 2.7 mg/kg, po; assay type: ADME, organism-based; settings: in vivo, read-out: Vdss; summary of the method: as §3
[22] = Plasma clearance in C57BL/6J mouse at 2.2 mg/kg, iv or 2.7 mg/kg, po; assay type: ADME, organism-based; summary of the method: as §2
[23] = Plasma clearance in Beagle dog at 1.8 mg/kg, iv or 5.3 mg/kg, po; assay type: ADME, organism-based, Canis lupus familiaris; summary of the method: as §2
Mus musculus [24] = test: In vivo inhibition of DGAT1 in corn oil-induced Swiss albino mouse hypertriglyceridemia model assessed as reduction in plasma triglyceride level at 3 mg/kg, po pretreated for 30 mins followed by coil oil challenge measured after 2.5 hrs relative to control; assay type: functional; summary of the method: as §1
[25] = Half life in Sprague-Dawley rat at 1 mg/kg, iv; assay type: ADME, organism-based; settings: in vivo; summary of the method: as §2
Mus musculus [26] = test: In vivo inhibition of DGAT1 in corn oil-induced Swiss albino mouse hypertriglyceridemia model assessed as reduction in plasma triglyceride level at 10 mg/kg, po pretreated for 30 mins followed by coil oil challenge measured after 2.5 hrs relative to control; assay type: functional; summary of the method: as §1
Mus musculus [27] = test: In vivo inhibition of DGAT1 in corn oil-induced Swiss albino mouse hypertriglyceridemia model assessed as reduction in plasma triglyceride level at 0.03 mg/kg, po pretreated for 30 mins followed by coil oil challenge measured after 2.5 hrs relative to control; assay type: functional; summary of the method: as §1
[28] = Half life in C57BL/6J mouse at 2.2 mg/kg, iv; assay type: ADME, organism-based; settings: in vivo; summary of the method: as §2
[29] = Volume of distribution at steady state in Beagle dog at 1.8 mg/kg, iv or 5.3 mg/kg, po; assay type: ADME, organism-based, Canis lupus familiaris; settings: in vivo, read-out: Vdss; summary of the method: as §3
[30] = Oral bioavailability in Beagle dog at 5.3 mg/kg; assay type: ADME, organism-based, Canis lupus familiaris; settings: in vivo; summary of the method: as §2
Mus musculus [31] = species: Mus musculus; test: animal or person; settings: Swiss, po

solubility kinetic at 18 h [1]: 34 µg/mL (≈ 76.8 µM)
Structure (SMILES): CCC1(CC(=O)O)CCc2cc(-c3ccc(NC(=O)Nc4ccccc4)cc3)ccc2C1=O (stereo unspecified)

solubility kinetic at 18 h [1]: 36 µg/mL (≈ 78.9 µM)
Structure (SMILES): CCC1(CC(=O)O)CCc2cc(-c3ccc(NC(=O)Nc4ccc(C)cc4)cc3)ccc2C1=O (stereo unspecified)

solubility kinetic at 18 h [1]: 30 µg/mL (≈ 60.4 µM)
Structure (SMILES): O=C(O)CC1(CC(F)(F)F)CCc2cc(-c3ccc(NC(=O)Nc4ccccc4)cc3)ccc2C1=O (stereo unspecified)

solubility kinetic at 18 h [1]: 5 µg/mL (≈ 10.5 µM)
inhibition [12]: 83%
Structure (SMILES): CC[C@@]1(CC(=O)O)CCc2cc(-c3ccc(NC(=O)Nc4ccc(Cl)cc4)cc3)ccc2C1=O

solubility kinetic at 18 h [1]: 26 µg/mL (≈ 50.9 µM)
Structure (SMILES): CCC1(CC(=O)O)CCc2cc(-c3ccc(NC(=O)Nc4ccccc4C(F)(F)F)cc3)ccc2C1=O (stereo unspecified)

half-life [15]: 4.6 h
bioavailability [16]: 87%
Vd [17]: 1 L/kg
solubility kinetic at 18 h [1]: 78 µg/mL (≈ 153 µM)
bioavailability [18]: 54%
clearance [19]: 6.3 mL/min/kg
Vd [21]: 2.4 L/kg
clearance [22]: 42.3 mL/min/kg
clearance [23]: 4.6 mL/min/kg
half-life [25]: 3.9 h
inhibition [12]: 75%
half-life [28]: 2.6 h
Vd [29]: 0.6 L/kg
bioavailability [30]: 149%
Structure (SMILES): CC[C@@]1(CC(=O)O)CCc2cc(-c3ccc(NC(=O)Nc4cccc(C(F)(F)F)c4)cc3)ccc2C1=O
inhibition in vivo at 1 mg/kg (Mus musculus [14]): 71%
Activity (Salmonella typhimurium [2]): Non-Toxic
Activity (Salmonella typhimurium [3]): Non-Toxic
Activity (Salmonella typhimurium [4]): Non-Toxic
Activity (Escherichia coli [5]): Non-Toxic
Activity (Escherichia coli [6]): Non-Toxic
inhibition in vivo at 0.1 mg/kg (Mus musculus [20]): 33%
Activity (Salmonella typhimurium [7]): Non-Toxic
Activity (Salmonella typhimurium [8]): Non-Toxic
Activity (Salmonella typhimurium [9]): Non-Toxic
inhibition in vivo at 3 mg/kg (Mus musculus [24]): 91%
Activity (Salmonella typhimurium [10]): Non-Toxic
inhibition in vivo at 10 mg/kg (Mus musculus [26]): 99%
inhibition in vivo at 0.03 mg/kg (Mus musculus [27]): 19%
Activity (Salmonella typhimurium [11]): Non-Toxic
ED50 (Mus musculus [31]): 0.23 mg/kg
inhibition in vivo at 0.3 mg/kg (Mus musculus [13]): 60%

solubility kinetic at 18 h [1]: 100 µg/mL (≈ 210 µM)
inhibition [12]: 72%
Structure (SMILES): CCC1(CC(=O)O)CCc2cc(-c3ccc(NC(=O)Nc4ccc(Cl)cc4)cc3)ccc2C1=O (racemic)

The next lines start with the compound.

Structure (SMILES): O=C(O)CC1CCc2cc(-c3ccc(NC(=O)Nc4ccccc4)cc3)ccc2C1=O (stereo unspecified)
solubility kinetic at 18 h [1]: 58 µg/mL (≈ 140 µM)

Structure (SMILES): CCC1(CC(=O)O)CCc2cc(-c3ccc(N)cc3)ccc2C1=O (stereo unspecified)
Activity (Salmonella typhimurium [2]): Toxic
Activity (Salmonella typhimurium [3]): Toxic
Activity (Salmonella typhimurium [4]): Toxic
Activity (Escherichia coli [5]): Toxic
Activity (Escherichia coli [6]): Toxic
Activity (Salmonella typhimurium [7]): Toxic
Activity (Salmonella typhimurium [8]): Toxic
Activity (Salmonella typhimurium [9]): Toxic
Activity (Salmonella typhimurium [10]): Toxic
Activity (Salmonella typhimurium [11]): Toxic

Structure (SMILES): COc1cccc(NC(=O)Nc2ccc(-c3ccc4c(c3)CCC(C)(CC(=O)O)C4=O)cc2)c1 (stereo unspecified)
solubility kinetic at 18 h [1]: 40 µg/mL (≈ 87.2 µM)

Structure (SMILES): CCC1(CC(=O)O)CCc2cc(-c3ccc(NC(=O)Nc4cccc(OC)c4)cc3)ccc2C1=O (stereo unspecified)
solubility kinetic at 18 h [1]: 6 µg/mL (≈ 12.7 µM)

Structure (SMILES): Nc1ncnc2c1C(=O)N(c1ccc([C@H]3CC[C@H](CC(=O)O)CC3)cc1)CCO2 [PF-04620110]
inhibition in vivo at 0.3 mg/kg (Mus musculus [13]): 94%

Structure (SMILES): CC[C@@]1(CC(=O)O)CCc2cc(-c3ccc(NC(=O)Nc4cccc(C(F)(F)F)c4)cc3Cl)ccc2C1=O
bioavailability [16]: 23%
solubility kinetic at 18 h [1]: 151 µg/mL (≈ 277 µM)

Structure (SMILES): CC1(CC(=O)O)CCc2cc(-c3ccc(NC(=O)Nc4cccc(F)c4)cc3)ccc2C1=O (stereo unspecified)
solubility kinetic at 18 h [1]: 13 µg/mL (≈ 29.1 µM)

Source: ChEMBL document CHEMBL4138301, “Discovery of Tetralones as Potent and Selective Inhibitors of Acyl-CoA:Diacylglycerol Acyltransferase 1” (ACS Med Chem Lett, 2018)
